Data: publication PMC3873039 (Anti-Cancer Agents in Medicinal Chemistry, 2013)

Experiments:
K562 [1] = experiment: NucView caspase 3 activity assay by flow cytometry; type: cell-based, human; details: for EC50: Homo sapiens, K562, 24 h, read-out: AP50 (50% induction of apoptosis), Caspase 3 activity assay (C3); for The lowest dose of polyphenols at which there was a significant induction of apoptosis compared to the vehicle control: K562, caspase 3 activity, 24 h, p<0.05
Procedure, shortened: (§1)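 Seeded at 0.5 x 10⁶ cells/well and treated 24 h, with series of 0–50 or 0–250 µM depending on compound. Normalized to vehicle (0% apoptosis). Mean ± STD, three independent experiments in triplicate. One-way ANOVA/Tukey, p<0.05. AP50 = concentration giving 50% apoptotic cells.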

U937 [2] = experiment: Cell cycle analysis, propidium iodide flow cytometry; type: cell-based, human; details: U937, IC50 dose, 24 h
Procedure, shortened: (§2)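 Seeded at 0.5 x 10^6 cells per well in 12-well plates and treated 24 h at the IC50 concentration of each test compound from CellTiter-Glo. Cells were pelleted (400 g, 5 min), PBS-washed and fixed in 80% ethanol overnight at -20 °C. Staining used 50 µg/mL PI plus RNase overnight at 4 °C.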

U937 [3] = experiment: CellTiter-Glo luminescent cell viability assay; type: cell-based, human; details: U937, 24 h, doses 0, 2, 10, 50, 250, 500 µM, p<0.05
Procedure, shortened: (§3)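 Cells grown in RPMI 1640 with 10% FBS, 1.5 mM L-glutamine and penicillin/streptomycin at 37 °C, 5% CO2. Seeded at 2.5 x 10³ cells/well and exposed 24 h to ethanol-dissolved test compound (0, 2, 10, 50, 250, 500 µM) with 0.1% ethanol vehicle. ATP luminescence normalized to vehicle (100%). IC50 taken from linear regression. Lowest significant dose set by one-way ANOVA/Tukey, p<0.05. Triplicates, three independent experiments.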

KG1a [4] = experiment: CellTiter-Glo luminescent cell viability assay; type: cell-based, human; details: 24 h; for IC50: Homo sapiens, KG-1a, read-out: IC50 (50% inhibition of cellular proliferation); for The lowest dose of polyphenols at which there was a significant inhibition of cell proliferation compared to the vehicle control: KG1a, doses 0, 2, 10, 50, 250, 500 µM, p<0.05
Procedure, shortened: as §3

JURKAT [5] = experiment: CellTiter-Glo luminescent cell viability assay; type: cell-based, human; details: 24 h, doses 0, 2, 10, 50, 250, 500 µM, p<0.05
Procedure, shortened: as §3

JURKAT [6] = experiment: Cell cycle analysis, propidium iodide flow cytometry; type: cell-based, human; details: IC50 dose, 24 h, p<0.05
Procedure, shortened: as §2

MOLT-3 = experiment: as above; type: cell-based, human; details: MOLT-3, IC50 dose, 24 h
Procedure, shortened: as §2

K562 [7] = experiment: CellTiter-Glo luminescent cell viability assay; type: cell-based, human; details: K562, 24 h, doses 0, 2, 10, 50, 250, 500 µM, p<0.05
Procedure, shortened: as §3

CCRF-CEM [8] = experiment: CellTiter-Glo luminescent cell viability assay; type: cell-based, human; details: 24 h, doses 0, 2, 10, 50, 250, 500 µM, p<0.05
Procedure, shortened: as §3

non-tumor cells (CD34+) [9] = experiment: Hoechst 33342 nuclear morphological analysis of apoptosis; type: cell-based; details: 24 h, read-out: AP50 (50% induction of apoptosis), Hoechst 33342 staining (Hoe)
Procedure, shortened: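 CD34+ cells treated 24 h across the IC25–IC50 range, then pelleted (400 g, 4 °C) and fixed in 4% paraformaldehyde/PBS. Cytospins were air-dried and stained with 10 μg/ml Hoechst 33342 for 10 min in the dark, then viewed by fluorescence microscopy. 200 cells were scored per sample as % apoptotic nuclei (shrinkage, blebbing, chromatin condensation, apoptotic bodies). AP50 = concentration giving 50% apoptosis.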

HL60 [10] = experiment: CellTiter-Glo luminescent cell viability assay; type: cell-based, human; details: HL60, 24 h, doses 0, 2, 10, 50, 250, 500 µM, p<0.05
Procedure, shortened: as §3

U937 [11] = experiment: Hoechst 33342 nuclear morphological analysis of apoptosis; type: cell-based; details: Homo sapiens, U-937, 24 h, read-out: AP50 (50% induction of apoptosis), Hoechst 33342 staining (Hoe)
Procedure, shortened: (§4)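 Seeded at 0.5 x 10⁶ cells/well in 12-well plates and treated 24 h. Cells were pelleted (400 g, 5 min, 4 °C), washed in PBS, fixed in 4% paraformaldehyde, cytospun, air-dried, then stained with 10 μg/ml Hoechst 33342 for 10 min in the dark. Fluorescence microscopy: 200 cells counted, scored by condensed/intense nuclei, shrinkage, blebbing and apoptotic bodies. % apoptotic nuclei calculated. AP50 = concentration giving 50% apoptotic cells.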

U937 [12] = experiment: NucView caspase 3 activity assay by flow cytometry; type: cell-based, human; details: for EC50: Homo sapiens, U-937, 24 h, read-out: AP50 (50% induction of apoptosis), Caspase 3 activity assay (C3); for The lowest dose of polyphenols at which there was a significant induction of apoptosis compared to the vehicle control: U937, caspase 3 activity, 24 h, p<0.05
Procedure, shortened: as §1

KG1a [13] = experiment: Cell cycle analysis, propidium iodide flow cytometry; type: cell-based, human; details: IC50 dose, 24 h, vehicle control G0/G1 = 44.6%
Procedure, shortened: as §2

THP-1 = experiment: as above; type: cell-based, human; details: THP-1, IC50 dose, 24 h; vehicle control G0/G1 = 42.3%
Procedure, shortened: as §2

JURKAT [14] = experiment: NucView caspase 3 activity assay by flow cytometry; type: cell-based, human; details: 24 h; for EC50: Homo sapiens, Jurkat, read-out: AP50 (50% induction of apoptosis), Caspase 3 activity assay (C3); for The lowest dose of polyphenols at which there was a significant induction of apoptosis compared to the vehicle control: JURKAT, caspase 3 activity, p<0.05
Procedure, shortened: as §1

CCRF-CEM [15] = experiment: Hoechst 33342 nuclear morphological analysis of apoptosis; type: cell-based; details: Homo sapiens, 24 h, read-out: AP50 (50% induction of apoptosis), Hoechst 33342 staining (Hoe)
Procedure, shortened: as §4

HL60 [16] = experiment: Cell cycle analysis, propidium iodide flow cytometry; type: cell-based, human; details: HL60, IC50 dose, 24 h; vehicle control G0/G1 = 56.8%
Procedure, shortened: as §2

JURKAT [17] = experiment: Hoechst 33342 nuclear morphological analysis of apoptosis; type: cell-based; details: Homo sapiens, 24 h, read-out: AP50 (50% induction of apoptosis), Hoechst 33342 staining (Hoe)
Procedure, shortened: as §4

KG1a [18] = experiment: as above; type: cell-based; details: Homo sapiens, KG-1a, 24 h, read-out: AP50 (50% induction of apoptosis), Hoechst 33342 staining (Hoe)
Procedure, shortened: as §4

HL60 [19] = experiment: NucView caspase 3 activity assay by flow cytometry; type: cell-based, human; details: for The lowest dose of polyphenols at which there was a significant induction of apoptosis compared to the vehicle control: HL60, caspase 3 activity, 24 h, p<0.05; for EC50: Homo sapiens, HL-60, 24 h, read-out: AP50 (50% induction of apoptosis), Caspase 3 activity assay (C3)
Procedure, shortened: as §1

non-tumor cells (CD34+) [20] = experiment: NucView caspase 3 activity assay by flow cytometry; type: cell-based; details: 24 h; for EC50: read-out: AP50 (50% induction of apoptosis), Caspase 3 activity assay (C3); for The lowest dose of polyphenols at which there was a significant induction of apoptosis compared to the vehicle control: CD34+ non-tumour control cells, caspase 3 activity, p<0.05
[21] = test system: non-tumor progenitor cells (CD34+); experiment: Cell cycle analysis, propidium iodide flow cytometry; type: cell-based; details: 24 h, within the IC50 ranges used to treat the leukemic cell lines
HL60 [22] = experiment: Hoechst 33342 nuclear morphological analysis of apoptosis; type: cell-based; details: Homo sapiens, HL-60, 24 h, read-out: AP50 (50% induction of apoptosis), Hoechst 33342 staining (Hoe)
Procedure, shortened: as §4

| EC50 (K562 [1]) [µM] | EC50 (U937 [11]) [µM] | EC50 (U937 [12]) [µM] | EC50 (JURKAT [14]) [µM] | EC50 (CCRF-CEM [15]) [µM] | SMILES | The lowest dose of polyphenols at which there was a significant induction of apoptosis compared to the vehicle control (K562 [1]) [µM] | The lowest dose of polyphenols at which there was a significant inhibition of cell proliferation compared to the vehicle control (U937 [3]) [µM] | IC50 (KG1a [4]) [µM] | The lowest dose of polyphenols at which there was a significant inhibition of cell proliferation compared to the vehicle control (KG1a [4]) [µM] | The lowest dose of polyphenols at which there was a significant inhibition of cell proliferation compared to the vehicle control (JURKAT [5]) [µM] | Phase of cell cycle accumulation (JURKAT [6]) | The lowest dose of polyphenols at which there was a significant inhibition of cell proliferation compared to the vehicle control (K562 [7]) [µM] | The lowest dose of polyphenols at which there was a significant inhibition of cell proliferation compared to the vehicle control (CCRF-CEM [8]) [µM] | EC50 (non-tumor cells (CD34+) [9]) [µM] | The lowest dose of polyphenols at which there was a significant inhibition of cell proliferation compared to the vehicle control (HL60 [10]) [µM] | The lowest dose of polyphenols at which there was a significant induction of apoptosis compared to the vehicle control (U937 [12]) [µM] | Percentage of cells in G0/G1 phase of cell cycle (significant accumulation) (KG1a [13]) | Percentage of cells in G0/G1 phase of cell cycle (significant accumulation) (THP-1) | The lowest dose of polyphenols at which there was a significant induction of apoptosis compared to the vehicle control (JURKAT [14]) [µM] | Percentage of cells in G0/G1 phase of cell cycle (significant accumulation) (HL60 [16]) | also measured |
| --- | --- | --- | --- | --- | --- | --- | --- | --- | --- | --- | --- | --- | --- | --- | --- | --- | --- | --- | --- | --- | --- |
| > 10 | 27 | 4 | 2 | > 500 | Cc1cc(O)c2c(c1)C(=O)c1cc(O)cc(O)c1C2=O [Emodin] | 2 | 2 | 15 | 2 | 2 | G0/G1 phase | 2 | 2 | > 500 | 2 | 2 | G0/G1 =52.9% | G0/G1= 50.8% | 2 | G0/G1 =67.7% | Percentage of cells in G0/G1 phase of cell cycle (significant accumulation) (U937 [2]; vehicle control G0/G1 = 44.03%): G0/G1 =60%; Percentage of cells in G0/G1 phase of cell cycle (significant accumulation) (MOLT-3; vehicle control G0/G1 = 64.5%): G0/G1 =70%; EC50 (JURKAT [17]): 9 µM; EC50 (KG1a [18]): > 500 µM; The lowest dose of polyphenols at which there was a significant induction of apoptosis compared to the vehicle control (HL60 [19]): 10 µM; EC50 (HL60 [19]): 8.5 µM; EC50 (non-tumor cells (CD34+) [20]): > 10 µM; The lowest dose of polyphenols at which there was a significant induction of apoptosis compared to the vehicle control (non-tumor cells (CD34+) [20]): 10 µM; Cell cycle arrest in non-tumour control cells [21]: No Arrest <50µM; EC50 (HL60 [22]): 6 µM |
| > 50 | 50 | 50 | 19 | 50 | O=c1c(O)c(-c2ccc(O)c(O)c2)oc2cc(O)cc(O)c12 [Quercetin] | 10 | 2 | 155 | 10 | 2 | S-phase | 2 | 2 | > 500 | 2 | 2 | G0/G1=52% | G0/G1 =52% | 2 | G0/G1 =66.2% | Percentage of cells in G2/M phase of cell cycle (significant accumulation) (U937 [2]; vehicle control G2/M = 19.1%): G2/M =25%; Percentage of cells in G2/M phase of cell cycle (significant accumulation) (MOLT-3; vehicle control G2/M = 7.5%): G2/M =19%; EC50 (JURKAT [17]): 25 µM; EC50 (KG1a [18]): 125 µM; The lowest dose of polyphenols at which there was a significant induction of apoptosis compared to the vehicle control (HL60 [19]): 10 µM; EC50 (HL60 [19]): 50 µM; EC50 (non-tumor cells (CD34+) [20]): > 50 µM; The lowest dose of polyphenols at which there was a significant induction of apoptosis compared to the vehicle control (non-tumor cells (CD34+) [20]): 50 µM; Cell cycle arrest in non-tumour control cells [21]: No Arrest <50µM; EC50 (HL60 [22]): 50 µM |
